Measured values published in ChEMBL document CHEMBL3046000, “Design and synthesis of 1-(benzothiazol-5-yl)-1H-1,2,4-triazol-5-ones as protoporphyrinogen oxidase inhibitors” (Bioorg Med Chem, 2013).

Experiments:
Echinochloa crus-galli [1] = test: Post emergence herbicidal activity against Echinochloa crus-galli (barnyard grass) seedlings assessed as plant growth inhibition at 75 g ai/ha measured 15 days after compound treatment under greenhouse conditions; assay type: functional; settings: 360 h, read-out: GI
Echinochloa crus-galli [2] = test: Post emergence herbicidal activity against Echinochloa crus-galli (barnyard grass) seedlings assessed as plant growth inhibition at 150 g ai/ha measured 15 days after compound treatment under greenhouse conditions; assay type: functional; settings: 360 h, read-out: GI
Brassica juncea [3] = test: Post-emergence herbicidal activity against Brassica juncea seedlings assessed as plant growth inhibition at 150 g ai/ha measured 15 days after compound treatment under greenhouse conditions; assay type: functional; settings: 360 h, read-out: GI
Ammannia baccifera = test: Post-emergence herbicidal activity against Ammannia baccifera assessed as plant growth inhibition at 75 g ai/ha; assay type: functional; settings: read-out: GI
Method in brief: (§1)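 Compounds formulated as 100 g/L emulsifiable concentrates in DMF with Tween-80 as emulsifier, then diluted with water. Sprayed post-emergence onto pot-grown plants in a greenhouse, with broadleaf weeds at the 2-leaf stage and grasses at the 1-leaf stage. Clay soil with 1.6% organic matter and CEC 12.1 […]; relative humidity about 50%. Rate (g ai/ha) = active ingredient ÷ pot surface area. Untreated and DMF + Tween-80 solvent controls.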

Alkekengi officinarum = test: Post-emergence herbicidal activity against Physalis alkekengi assessed as plant growth inhibition at 75 g ai/ha; assay type: functional; settings: read-out: GI; method in brief: as §1
Senna tora = test: Post-emergence herbicidal activity against Senna tora assessed as plant growth inhibition at 75 g ai/ha; assay type: functional; settings: read-out: GI; method in brief: as §1
[4] = Phytotoxicity against 4-leaf stage Glycine max (soybean) plants assessed as plant growth inhibition at 150 g ai/ha applied through spraying measured 30 days after compound treatment under greenhouse conditions; assay type: organism-based; settings: in vivo, read-out: GI
Digitaria sanguinalis [5] = test: Post-emergence herbicidal activity against Digitaria sanguinalis (hairy crabgrass) seedlings assessed as plant growth inhibition at 75 g ai/ha measured 15 days after compound treatment under greenhouse conditions; assay type: functional; settings: 360 h, read-out: GI
Capsella bursa-pastoris = test: Post-emergence herbicidal activity against Capsella bursa-pastoris assessed as plant growth inhibition at 75 g ai/ha; assay type: functional; settings: read-out: GI; method in brief: as §1
[6] = Phytotoxicity against four-leaf stage Gossypium hirsutum (cotton) plants assessed as plant growth inhibition at 150 g ai/ha applied through spraying measured 30 days after compound treatment under greenhouse conditions; assay type: organism-based; settings: in vivo, read-out: GI
Symphyotrichum subulatum = test: Post-emergence herbicidal activity against Symphyotrichum subulatum assessed as plant growth inhibition at 75 g ai/ha; assay type: functional; settings: read-out: GI; method in brief: as §1
Brassica juncea [7] = test: Post-emergence herbicidal activity against Brassica juncea seedlings assessed as plant growth inhibition at 37.5 g ai/ha measured 15 days after compound treatment under greenhouse conditions; assay type: functional; settings: 360 h, read-out: GI
[8] = Phytotoxicity against four-leaf stage Oryza sativa (rice) plants assessed as plant growth inhibition at 150 g ai/ha applied through spraying measured 30 days after compound treatment under greenhouse conditions; assay type: organism-based; settings: in vivo, read-out: GI
[9] = Phytotoxicity against four-leaf stage Brassica napus (oilseed rape) plants assessed as plant growth inhibition at 150 g ai/ha applied through spraying measured 30 days after compound treatment under greenhouse conditions; assay type: organism-based; settings: in vivo, read-out: GI
Amaranthus retroflexus [10] = test: Post emergence herbicidal activity against Amaranthus retroflexus seedlings assessed as plant growth inhibition at 150 g ai/ha measured 15 days after compound treatment under greenhouse conditions; assay type: functional; settings: 360 h, read-out: GI
Commelina communis = test: Post-emergence herbicidal activity against Commelina communis (Asiatic dayflower) assessed as plant growth inhibition at 75 g ai/ha; assay type: functional; settings: read-out: GI; method in brief: as §1
Setaria faberi [11] = test: Post-emergence herbicidal activity against Setaria faberi (Giant Foxtail) seedlings assessed as plant growth inhibition at 150 g ai/ha measured 15 days after compound treatment under greenhouse conditions; assay type: functional; settings: 360 h, read-out: GI
Sonchus asper = test: Post-emergence herbicidal activity against Sonchus asper assessed as plant growth inhibition at 75 g ai/ha; assay type: functional; settings: read-out: GI; method in brief: as §1
[12] = Phytotoxicity against four-leaf stage Zea mays cv. Anjou (maize) plants assessed as plant growth inhibition at 150 g ai/ha applied through spraying measured 30 days after compound treatment under greenhouse conditions; assay type: organism-based; settings: in vivo, read-out: GI
Setaria faberi [13] = test: Post-emergence herbicidal activity against Setaria faberi (Giant Foxtail) seedlings assessed as plant growth inhibition at 37.5 g ai/ha measured 15 days after compound treatment under greenhouse conditions; assay type: functional; settings: 360 h, read-out: GI
Setaria faberi [14] = test: Post-emergence herbicidal activity against Setaria faberi (Giant Foxtail) seedlings assessed as plant growth inhibition at 75 g ai/ha measured 15 days after compound treatment under greenhouse conditions; assay type: functional; settings: 360 h, read-out: GI
Echinochloa crus-galli [15] = test: Post emergence herbicidal activity against Echinochloa crus-galli (barnyard grass) seedlings assessed as plant growth inhibition at 37.5 g ai/ha measured 15 days after compound treatment under greenhouse conditions; assay type: functional; settings: 360 h, read-out: GI
Digitaria sanguinalis [16] = test: Post-emergence herbicidal activity against Digitaria sanguinalis (hairy crabgrass) seedlings assessed as plant growth inhibition at 37.5 g ai/ha measured 15 days after compound treatment under greenhouse conditions; assay type: functional; settings: 360 h, read-out: GI
Veronica polita = test: Post-emergence herbicidal activity against Veronica polita assessed as plant growth inhibition at 75 g ai/ha; assay type: functional; settings: read-out: GI; method in brief: as §1
Eleusine indica = test: Post-emergence herbicidal activity against Eleusine indica assessed as plant growth inhibition at 75 g ai/ha; assay type: functional; settings: read-out: GI; method in brief: as §1
Digitaria sanguinalis [17] = test: Post-emergence herbicidal activity against Digitaria sanguinalis (hairy crabgrass) seedlings assessed as plant growth inhibition at 150 g ai/ha measured 15 days after compound treatment under greenhouse conditions; assay type: functional; settings: 360 h, read-out: GI
[18] = Phytotoxicity against 4-leaf stage Glycine max (soybean) plants assessed as plant growth inhibition at 75 g ai/ha applied through spraying measured 30 days after compound treatment under greenhouse conditions; assay type: organism-based; settings: in vivo, read-out: GI
[19] = target: T1, Protoporphyrinogen oxidase, chloroplastic (Nicotiana tabacum, UniProt O24163); test: Inhibition of Nicotiana tabacum (tobacco) recombinant PPO assessed as protoporphyrin IX formation at room temperature by fluorimetric assay
T1 sequence (O24163 whole entry): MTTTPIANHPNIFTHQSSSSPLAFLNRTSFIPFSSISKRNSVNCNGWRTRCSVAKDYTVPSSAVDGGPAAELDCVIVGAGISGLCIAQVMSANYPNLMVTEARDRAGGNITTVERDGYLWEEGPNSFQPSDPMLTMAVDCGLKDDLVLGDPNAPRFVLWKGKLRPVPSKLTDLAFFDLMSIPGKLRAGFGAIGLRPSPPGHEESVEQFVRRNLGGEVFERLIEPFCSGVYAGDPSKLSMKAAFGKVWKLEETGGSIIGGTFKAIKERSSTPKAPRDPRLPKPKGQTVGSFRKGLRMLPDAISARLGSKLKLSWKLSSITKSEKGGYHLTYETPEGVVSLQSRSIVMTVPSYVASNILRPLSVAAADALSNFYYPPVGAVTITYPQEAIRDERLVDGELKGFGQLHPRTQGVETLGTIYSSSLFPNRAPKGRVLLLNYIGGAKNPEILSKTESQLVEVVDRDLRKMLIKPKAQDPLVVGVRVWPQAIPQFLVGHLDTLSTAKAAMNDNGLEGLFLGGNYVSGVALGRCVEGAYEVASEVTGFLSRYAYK

Brassica juncea [20] = test: Post-emergence herbicidal activity against Brassica juncea seedlings assessed as plant growth inhibition at 75 g ai/ha measured 15 days after compound treatment under greenhouse conditions; assay type: functional; settings: 360 h, read-out: GI
Amaranthus retroflexus [21] = test: Post emergence herbicidal activity against Amaranthus retroflexus seedlings assessed as plant growth inhibition at 75 g ai/ha measured 15 days after compound treatment under greenhouse conditions; assay type: functional; settings: 360 h, read-out: GI
Amaranthus retroflexus [22] = test: Post emergence herbicidal activity against Amaranthus retroflexus seedlings assessed as plant growth inhibition at 37.5 g ai/ha measured 15 days after compound treatment under greenhouse conditions; assay type: functional; settings: 360 h, read-out: GI
Ludwigia prostrata = test: Post-emergence herbicidal activity against Ludwigia prostrata assessed as plant growth inhibition at 75 g ai/ha; assay type: functional; settings: read-out: GI; method in brief: as §1
Solanum nigrum = test: Post-emergence herbicidal activity against Solanum nigrum (black nightshade) assessed as plant growth inhibition at 75 g ai/ha; assay type: functional; settings: read-out: GI; method in brief: as §1
Polygonum humifusum = test: Post-emergence herbicidal activity against Polygonum humifusum assessed as plant growth inhibition at 75 g ai/ha; assay type: functional; settings: read-out: GI; method in brief: as §1
Amaranthus spinosus = test: Post-emergence herbicidal activity against Amaranthus spinosus assessed as plant growth inhibition at 75 g ai/ha; assay type: functional; settings: read-out: GI; method in brief: as §1
Cerastium arvense = test: Post-emergence herbicidal activity against Cerastium arvense assessed as plant growth inhibition at 75 g ai/ha; assay type: functional; settings: read-out: GI; method in brief: as §1
Chenopodium album [23] = test: Post-emergence herbicidal activity against Chenopodium album seedlings assessed as plant growth inhibition at 75 g ai/ha measured 15 days after compound treatment under greenhouse conditions; assay type: functional; settings: 360 h, read-out: GI
Chenopodium album [24] = test: Post-emergence herbicidal activity against Chenopodium album seedlings assessed as plant growth inhibition at 150 g ai/ha measured 15 days after compound treatment under greenhouse conditions; assay type: functional; settings: 360 h, read-out: GI
Boehmeria nivea = test: Post-emergence herbicidal activity against Boehmeria nivea assessed as plant growth inhibition at 75 g ai/ha; assay type: functional; settings: read-out: GI; method in brief: as §1
Myosoton aquaticum = test: Post-emergence herbicidal activity against Myosoton aquaticum assessed as plant growth inhibition at 75 g ai/ha; assay type: functional; settings: read-out: GI; method in brief: as §1
[25] = Phytotoxicity against 4-leaf stage Triticum aestivum (wheat) plants assessed as plant growth inhibition at 150 g ai/ha applied through spraying measured 30 days after compound treatment under greenhouse conditions; assay type: organism-based; settings: in vivo, read-out: GI
Phytolacca acinosa = test: Post-emergence herbicidal activity against Raddix phytolaccae assessed as plant growth inhibition at 75 g ai/ha; assay type: functional; settings: read-out: GI; method in brief: as §1
Chenopodium album [26] = test: Post-emergence herbicidal activity against Chenopodium album seedlings assessed as plant growth inhibition at 37.5 g ai/ha measured 15 days after compound treatment under greenhouse conditions; assay type: functional; settings: 360 h, read-out: GI

Cc1nn(-c2cc(NS(C)(=O)=O)c(Cl)cc2Cl)c(=O)n1C(F)F [SULFENTRAZONE]
50%: inhibition of growth at 75 g/ha (Digitaria sanguinalis [5])
70%: inhibition at 720 h [8] | inhibition at 720 h [12]
80%: inhibition of growth at 37.5 g/ha (Brassica juncea [7]) | inhibition of growth at 75 g/ha (Setaria faberi [14]) | inhibition of growth at 37.5 g/ha (Echinochloa crus-galli [15]) | inhibition of growth at 37.5 g/ha (Amaranthus retroflexus [22])
100%: inhibition of growth at 75 g/ha (Ammannia baccifera) | inhibition of growth at 75 g/ha (Alkekengi officinarum) | inhibition of growth at 75 g/ha (Capsella bursa-pastoris) | inhibition at 720 h [6] | inhibition of growth at 75 g/ha (Symphyotrichum subulatum) | inhibition at 720 h [9] | inhibition of growth at 75 g/ha (Commelina communis) | inhibition of growth at 75 g/ha (Sonchus asper) | inhibition of growth at 75 g/ha (Veronica polita) | inhibition of growth at 75 g/ha (Eleusine indica) | inhibition of growth at 75 g/ha (Ludwigia prostrata) | inhibition of growth at 75 g/ha (Solanum nigrum) | inhibition of growth at 75 g/ha (Polygonum humifusum) | inhibition of growth at 75 g/ha (Amaranthus spinosus) | inhibition of growth at 75 g/ha (Boehmeria nivea) | inhibition of growth at 75 g/ha (Phytolacca acinosa)
20%: inhibition at 720 h [4] | inhibition at 720 h [25]
> 90%: inhibition of growth at 75 g/ha (Senna tora) | inhibition of growth at 75 g/ha (Cerastium arvense) | inhibition of growth at 75 g/ha (Myosoton aquaticum)
< 50%: inhibition of growth at 37.5 g/ha (Digitaria sanguinalis [16])
30 nM: Ki [19]
60%: inhibition of growth at 37.5 g/ha (Setaria faberi [13]) | inhibition of growth at 150 g/ha (Digitaria sanguinalis [17]) | inhibition of growth at 37.5 g/ha (Chenopodium album [26])
10%: inhibition at 720 h [18]
≥ 90%: inhibition of growth at 75 g/ha (Echinochloa crus-galli [1]) | inhibition of growth at 150 g/ha (Echinochloa crus-galli [2]) | inhibition of growth at 150 g/ha (Brassica juncea [3]) | inhibition of growth at 150 g/ha (Amaranthus retroflexus [10]) | inhibition of growth at 150 g/ha (Setaria faberi [11]) | inhibition of growth at 75 g/ha (Brassica juncea [20]) | inhibition of growth at 75 g/ha (Amaranthus retroflexus [21]) | inhibition of growth at 75 g/ha (Chenopodium album [23]) | inhibition of growth at 150 g/ha (Chenopodium album [24])
